{"source": "ChEMBL document CHEMBL1671691", "about": "(Antimicrob Agents Chemother, 2010)", "key": {"Influenza A virus [1]": {"tested_on": "Influenza A virus", "assay": "Antiviral activity against adamantane-resistant zanamivir-,oseltamivir-susceptible Influenza A virus (A/pdm/California/05/2009 (H1N1)) harboring M2 V28I, S31N mutant infected in MDCK cells assessed as inhibition of viral replication after 3 days by microscopic analysis using crystal violet stain", "type": "functional, organism-based, Influenza A virus (A/California/05/2009(H1N1))"}, "Influenza A virus [2]": {"tested_on": "Influenza A virus", "assay": "Antiviral activity against adamantane-, zanamivir-susceptible oseltamivir-resistant Influenza A virus (A/Washington/10/2008(H1N1)) harboring M2 S31N mutant infected in MDCK cells assessed as inhibition of viral replication after 3 days by microscopic analysis using crystal violet stain", "type": "functional, organism-based", "procedure,_shortened": "(§1)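 Confluent MDCK-ATCC monolayers infected with virus diluted to give 15–45 plaques/well. Adsorption 1 h at 37°C without drug, then washed. Overlaid with 0.8% agarose in MEM containing drug plus TPCK-trypsin: 3 μg/ml for seasonal viruses, 2 μg/ml for 2009 A(H1N1). Incubated 3 days at 37°C, 5% CO2. Ethanol-fixed, crystal violet-stained, plaques counted. EC50 by curve fit; duplicates on three occasions, mean ± SD.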"}, "Influenza A virus [3]": {"tested_on": "Influenza A virus", "assay": "Antiviral activity against adamantane-resistant zanamivir-,oseltamivir-susceptible Influenza A virus (A/pdm/Mexico/4604/2009 (H1N1)) harboring M2 V28I, S31N mutant infected in MDCK cells assessed as inhibition of viral replication after 3 days by microscopic analysis using crystal violet stain", "type": "functional, organism-based, Influenza A virus (A/Mexico/4604/2009(H1N1))"}, "Influenza A virus [4]": {"tested_on": "Influenza A virus", "assay": "Antiviral activity against Influenza A virus (A/Illinois/10/2009(H1N1)) harboring neuraminidase H275Y mutant infected in MDCK cells from Mill Hill assessed as inhibition of viral replication after 3 days by microscopic analysis using crystal violet stain", "type": "functional"}, "Influenza A virus [5]": {"tested_on": "Influenza A virus", "assay": "(§2) Antiviral activity against oseltamivir-susceptible zanamivir-, adamantane-resistant Influenza A virus (A/pdm/Washington/29/2009 (H1N1)) harboring M2 V28I, S31N mutant and neuraminidase H274Y mutant infected in MDCK cells assessed as inhibition of viral replication after 3 days by microscopic analysis using crystal violet stain", "type": "functional, organism-based, Influenza A virus (A/Washington/29/2009(H1N1))"}, "Influenza A virus [6]": {"tested_on": "Influenza A virus", "assay": "Antiviral activity against Influenza A virus (A/Illinois/10/2009(H1N1)) harboring neuraminidase H275Y mutant infected in MDCK cells from Mill Hill assessed as log reduction in viral titer at 1.6 uM after 24 hrs by immunofluorescent assay", "type": "functional", "procedure,_shortened": "(§3)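 Yield reduction in MDCK-ATCC or MDCK-Mill Hill cells infected at MOI ∼0.01. Adsorption 1 h at 4°C, washed, then DMEM with 2 μg/ml TPCK-trypsin and drug. At 24 h, supernatants were titrated by immunofluorescent focus assay on MDCK cells with anti-NP monoclonals and FITC secondary. Titres as log10 FFU per 100 μl; detection limit <10 FFU. Quadruplicate, mean ± SD.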"}, "Influenza B virus [7]": {"tested_on": "Influenza B virus", "assay": "Antiviral activity against oseltamivir-susceptible zanamivir-, adamantane-resistant Influenza B virus (B/Rochester/01/2001) harboring neuraminidase D198N mutant infected in MDCK cells assessed as inhibition of viral replication after 3 days by microscopic analysis using crystal violet stain", "type": "functional, organism-based"}, "Influenza A virus [8]": {"tested_on": "Influenza A virus", "assay": "Antiviral activity against adamantane-resistant zanamivir-,oseltamivir-susceptible Influenza A virus (A/Massachusetts/03/2009(H3N2)) harboring M2 S31N mutant infected in MDCK cells assessed as inhibition of viral replication after 3 days by microscopic analysis using crystal violet stain", "type": "functional, organism-based", "procedure,_shortened": "as §1"}, "Influenza A virus [9]": {"tested_on": "Influenza A virus", "assay": "Antiviral activity against adamantane-susceptible zanamivir-, oseltamivir-resistant Influenza A virus (A/Brazil/1633/2008(H1N1)) harboring neuraminidase Q136K mutant infected in MDCK cells assessed as inhibition of viral replication after 3 days by microscopic analysis using crystal violet stain", "type": "functional, organism-based"}, "Influenza B virus [10]": {"tested_on": "Influenza B virus", "assay": "Antiviral activity against oseltamivir-susceptible zanamivir-, adamantane-resistant Influenza B virus B/Memphis/20/1996 harboring neuraminidase R152K mutant infected in MDCK cells assessed as inhibition of viral replication after 3 days by microscopic analysis using crystal violet stain", "type": "functional, cell-based, B/Memphis/20/96"}, "Influenza A virus [11]": {"tested_on": "Influenza A virus", "assay": "Antiviral activity against adamantane-resistant zanamivir-,oseltamivir-susceptible Influenza A virus (A/pdm/California/07/2009 (H1N1)) harboring M2 V28I, S31N mutant infected in MDCK cells assessed as inhibition of viral replication after 3 days by microscopic analysis using crystal violet stain", "type": "functional, organism-based, A/California/07/2009(H1N1)", "procedure,_shortened": "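Plaque reduction on confluent MDCK-ATCC monolayers: pretitrated virus (15–45 plaques per well) adsorbed 1 h at 37°C without drug, then washed with PBS. Agarose overlay (0.8%, in MEM) with drug added, 3 days at 37°C. Cells fixed with 70% ethanol, stained with crystal violet, plaques counted. EC50 from curve fitting, averaged over three separate experiments in duplicate, ± SD.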"}, "[12]": {"assay": "Antiviral activity against adamantane-, oseltamivir-, zanamivir-resistant Influenza B virus (B/Illinois/03/2008) harboring neuraminidase E119A mutant infected in MDCK cells assessed as inhibition of viral replication after 3 days by microscopic analysis using crystal violet stain", "type": "functional, cell-based", "procedure,_shortened": "as §1"}, "Influenza A virus [13]": {"tested_on": "Influenza A virus", "assay": "Antiviral activity against adamantane-, zanamivir-susceptible oseltamivir-resistant Influenza A virus (A/Georgia/20/2006(H1N1)) harboring neuraminidase H274Y mutant infected in MDCK cells assessed as inhibition of viral replication after 3 days by microscopic analysis using crystal violet stain", "type": "functional, organism-based", "procedure,_shortened": "as §1"}, "Influenza A virus [14]": {"tested_on": "Influenza A virus", "assay": "Antiviral activity against adamantane-resistant zanamivir-,oseltamivir-susceptible Influenza A virus (A/Wisconsin/16/2008(H1N1)) harboring neuraminidase H274Y mutant infected in MDCK cells assessed as inhibition of viral replication after 3 days by microscopic analysis using crystal violet stain", "type": "functional, organism-based", "procedure,_shortened": "as §1"}, "Influenza A virus [15]": {"tested_on": "Influenza A virus", "assay": "Antiviral activity against Influenza A virus (A/Washington/29/2009(H1N1)) harboring neuraminidase H275Y mutant infected in MDCK cells from ATCC assessed as inhibition of viral replication after 3 days by microscopic analysis using crystal violet stain", "type": "functional", "procedure,_shortened": "as §1"}, "Influenza A virus [16]": {"tested_on": "Influenza A virus", "assay": "Antiviral activity against Influenza A virus (A/Illinois/10/2009(H1N1)) harboring neuraminidase H275Y mutant infected in MDCK cells from ATCC assessed as log reduction in viral titer at 1.6 uM after 24 hrs by immunofluorescent assay", "type": "functional", "procedure,_shortened": "as §3"}, "[17]": {"assay": "Antiviral activity against adamantane-resistant zanamivir-,oseltamivir-susceptible Influenza B virus (B/Illinois/47/2005) infected in MDCK cells assessed as inhibition of viral replication after 3 days by microscopic analysis using crystal violet stain", "type": "functional, cell-based", "settings": "72 h"}, "Influenza A virus [18]": {"tested_on": "Influenza A virus", "assay": "as §2, with “(A/pdm/Illinois/10/2009(H1N1))” for “(A/pdm/Washington/29/2009 (H1N1))”", "type": "functional, organism-based, (A/Illinois/10/2009(H1N1))"}, "Influenza A virus [19]": {"tested_on": "Influenza A virus", "assay": "Antiviral activity against 0.001 MOI adamantane-resistant zanamivir-,oseltamivir-susceptible Influenza A virus (A/pdm/Mexico/4604/2009(H1N1)) harboring M2 V28I, S31N mutant infected in MDCK cells assessed as determination of viral titer in cell culture at 1.6 uM after 24 hrs by immunofluorescence assay", "type": "functional, organism-based", "settings": "Influenza A virus (A/Mexico/4604/2009(H1N1))", "procedure,_shortened": "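Focus inhibition assay: confluent MDCK monolayers infected at MOI ∼0.001–0.1. Adsorption 1 h at 4°C, washed twice, then DMEM with 2 μg/ml TPCK-trypsin and drug for 24 h at 37°C. Cells fixed in methanol/acetic acid at −20°C, immunostained with anti-NP monoclonals and FITC secondary, and foci counted. Supernatants also titrated by focus assay. Quadruplicate on two occasions.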"}, "Influenza A virus [20]": {"tested_on": "Influenza A virus", "assay": "Antiviral activity against oseltamivir-susceptible zanamivir-, adamantane-resistant Influenza A virus (A/Wuhan/395/1995-like (H3N2)) harboring neuraminidase E119V mutant infected in MDCK cells assessed as inhibition of viral replication after 3 days by microscopic analysis using crystal violet stain", "type": "functional, organism-based"}, "Influenza B virus [21]": {"tested_on": "Influenza B virus", "assay": "microbe, parasite or virus in culture", "settings": "(B/Rochester/01/2001), MDCK, 72 h"}}, "note": "Active and inactive are the calls of the source. The rule behind the calls is not given here."}
{"smiles": "NC(=O)c1nc(F)cnc1O", "note": "[FAVIPIRAVIR]", "values": [{"measurement": "EC50", "setting": "Influenza A virus [1]", "value": 0.83, "unit": "µM"}, {"measurement": "EC50", "setting": "Influenza A virus [2]", "value": 3.25, "unit": "µM"}, {"measurement": "EC50", "setting": "Influenza A virus [3]", "value": 1.21, "unit": "µM"}, {"measurement": "log10FFU", "setting": "Influenza A virus [4]", "value": 5.03}, {"measurement": "EC50", "setting": "Influenza A virus [5]", "value": 6.62, "unit": "µM"}, {"measurement": "log10FFU", "setting": "Influenza A virus [6]", "value": 4.5}, {"measurement": "EC50", "setting": "Influenza B virus [7]", "value": 1.72, "unit": "µM"}, {"measurement": "EC50", "setting": "Influenza A virus [8]", "value": 4.2, "unit": "µM"}, {"measurement": "EC50", "setting": "Influenza A virus [9]", "value": 0.83, "unit": "µM"}, {"measurement": "EC50", "setting": "Influenza B virus [10]", "value": 0.57, "unit": "µM"}, {"measurement": "EC50", "setting": "Influenza A virus [11]", "value": 1.4, "unit": "µM"}, {"measurement": "EC50", "setting": "[12]", "value": 3, "unit": "µM"}, {"measurement": "EC50", "setting": "Influenza A virus [13]", "value": 2.55, "unit": "µM"}, {"measurement": "EC50", "setting": "Influenza A virus [14]", "value": 2.87, "unit": "µM"}, {"measurement": "log10FFU", "setting": "Influenza A virus [15]", "value": 0.78}, {"measurement": "log10FFU", "setting": "Influenza A virus [16]", "value": 4.9}, {"measurement": "EC50", "setting": "[17]", "value": 4.01, "unit": "µM"}, {"measurement": "EC50", "setting": "Influenza A virus [18]", "value": 22.5, "unit": "µM"}, {"measurement": "Activity", "setting": "Influenza A virus [19]", "value": "Active"}, {"measurement": "EC50", "setting": "Influenza A virus [20]", "value": 5.41, "unit": "µM"}, {"measurement": "EC50", "setting": "Influenza B virus [21]", "value": 1.4, "unit": "µM"}]}
